Compound activity (PubChem BioAssay)
TAAR1 ag: agonists of human TAAR1; 360,000 tested, 0.99% active; CHO RD-HGA16 TAAR1, Fluo-8 calcium fluorescence; vehicle wells 0%, saturating PEA agonist 100%; Q96RJ0; activation, % at 3 µM;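 active = activation above the mean activation of all test compounds in the run plus 3 SD, cut at about 38% in these data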
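Test system: RD-HGA16 (CHO) cells co-expressing Gα16 and hTAAR1 / Benchmarks: DMSO vehicle as 0%, PEA at EC100 as 100% / Repeats: no replicates (n 1) / Measure: % activation from peak over basal fluorescence ratio, DMSO-to-PEA scaled / Timing: 17-24 h plating, Fluo-8 75 min 37 °C, 30 min RT / Technique: kinetic Fluo-8 calcium fluorescence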
OX1R antag-1: blocks the human orexin 1 receptor | O43613 | CHO/OX1R cells, Fluo-8 calcium fluorescence, orexin A | inhibition, % at 5 µM | 330,000 tested, 0.43% active | AID 434989;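 active = inhibition above its plate's threshold, mean inhibition of all tested compounds on the plate plus 3 SD, cut at about 37% in these data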;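 also: 0% = orexin A challenge wells and 100% = SB-334867-A antagonist wells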
GPR7 antag: antagonists of human GPR7 (neuropeptides B/W receptor 1); inhibition, % at 4.4 µM; GPR7-expressing cells, fluorescence antagonist assay; 290,000 tested, 1.1% active; P48145; in the data active = inhibition above about 16%, passing the limit was not always enough;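 also: cells stimulated with the agonist NPW; 0% = agonist with vehicle and 100% = vehicle without agonist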
Target sequence (P48145 whole entry, looked up): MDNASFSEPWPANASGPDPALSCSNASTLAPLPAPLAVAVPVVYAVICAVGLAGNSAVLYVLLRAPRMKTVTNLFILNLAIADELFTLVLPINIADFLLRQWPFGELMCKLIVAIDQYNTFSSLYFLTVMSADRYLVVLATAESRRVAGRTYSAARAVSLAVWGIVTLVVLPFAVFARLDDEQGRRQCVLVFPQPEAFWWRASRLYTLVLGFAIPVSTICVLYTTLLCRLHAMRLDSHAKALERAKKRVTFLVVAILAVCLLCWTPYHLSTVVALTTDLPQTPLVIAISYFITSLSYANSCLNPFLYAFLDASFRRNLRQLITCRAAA
CHO parental Ca: signal in parental CHO cells, OX1R antagonist counter-screen | parental CHO-K1, ATP-induced calcium, Fluo-8 fluorescence | 330,000 tested, 0.63% active | inhibition, % at 5.6 µM;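 active = inhibition above that plate's mean sample inhibition plus 3 SD, cut at about 26% in these data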;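 also: 0% = ATP-challenged DMSO wells and 100% = DMSO wells without ATP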
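Measured by: calcium-sensitive Fluo-8 fluorescence / Test system: CHO parental line / Controls: ATP-challenged DMSO wells low, unchallenged DMSO wells high / Measure: % inhibition / Compound: single nominal dose of 5.6 µM per compound / Replicates: single well per compound, no replicates / Reagent: ATP as calcium-mobilizing challenge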
TAAR1 antagonist: human TAAR1 antagonism. AID 624466. inhibition, % at 3 µM. CHO RD-HGA16 TAAR1, Fluo-8 calcium fluorescence, antagonist. 360,000 tested, 1.5% active. Q96RJ0;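 active = inhibition above a per-plate cutoff, the mean inhibition of test compounds on that plate plus 3 SD, cut at about 49% in these data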;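 also: 0% = DMSO plus EC80 beta-PEA response and 100% = DMSO alone without agonist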
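Material: CHO RD-HGA16 cells bearing hTAAR1; compound dosing: one-point dosing, 3 µM nominal final; schedule: dye loading 75 min at 37 °C, then 30 min room temperature; measured by: calcium fluorescence with Fluo-8; control set: vehicle and agonist controls; replication: n of 1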
OX1R antag-2: blocks the human orexin 1 receptor; inhibition, % at 6.6 µM; 330,000 tested, 1.8% active; AID 485270; OX1R-expressing cells, FRET antagonist read-out; in the data active = inhibition mostly above about 38%, no sharp cut-off; inactive = mostly below about 40%;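 also: 0% = agonist challenge alone and 100% = reference antagonist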
TAAR1 ag conf: confirmation of human TAAR1 agonists. shares compounds with TAAR1 ag. CHO RD-HGA16 TAAR1, Fluo-8 calcium fluorescence; scaled: DMSO 0%, maximal phenethylamine 100%. activation, % at 3 µM. 2,400 tested, 82% active. AID 651783;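 active = activation above a cutoff set at the run's mean compound activation plus 3 SD, cut at about 39% in these data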
Ga16 ag counter: counter-screen for TAAR1 agonists: nonselective agonists in parental cells | shares compounds with TAAR1 ag | CHO-Ga16 parental, Fluo-8 calcium fluorescence; normalized to maximal ATP response, DMSO zero | activation, % at 3 µM | 2,400 tested, 50% active;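 active = activation above the run cutoff, the mean activation over all tested wells plus 3 SD, cut at about 12% in these data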;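 also: 0% = DMSO wells and 100% = maximal ATP response on the peak over basal ratio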
TAAR1 desens: human TAAR1 agonist that also desensitizes the receptor. shares compounds with TAAR1 ag. CHO RD-HGA16 hTAAR1, Fluo-8 calcium, beta-PEA response inhibition. inhibition, % at 3 µM. 2,400 tested, 46% active. AID 651951;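 active = inhibition above the run cutoff, the mean inhibition of all test compounds plus 3 SD, cut at about 49% in these data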;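 also: beta-PEA stimulus applied at its EC80; loss of beta-PEA calcium signal after compound pretreatment read as receptor desensitization; 0% = DMSO with beta-PEA at EC80 and 100% = DMSO alone without agonist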
Ga16 nonsel ant: nonselective Ga16 antagonist in TAAR1 agonist counter-screen | 2,400 tested, 39% active | shares compounds with TAAR1 ag | CHO-Ga16 ATP-induced calcium, Fluo-8 fluorescence | inhibition, % at 3 µM | AID 651952;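 active = inhibition above the plate's mean compound inhibition plus 3 SD, computed per plate, cut at about 22% in these data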;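 also: 0% = EC80 ATP with DMSO and 100% = DMSO wells without ATP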
* = called active by the depositor; x = no result given. Most compounds without a hit are left out; they make up all but 4.5% or so of the library.

SMILES	TAAR1 ag	OX1R antag-1	GPR7 antag	CHO parental Ca	TAAR1 antagonist	OX1R antag-2	TAAR1 ag conf	Ga16 ag counter	TAAR1 desens	Ga16 nonsel ant
Cc1c(C(=O)c2ccc(Br)cc2)c(=O)n(C)c(=O)n1C	2	-14	0	3	-16	3	x	x	x	x
COc1cc(/C=C/C(=O)OCC(=O)NNC(=O)c2cc(Cl)ccc2OC)ccc1O	1	-17	x	-11	20	3	x	x	x	x
Cc1ccc(NC(=S)N2CCc3[nH]c4ccccc4c3C2)cc1	69*	-4	-4	3	64*	0	49*	10	36	20
CC(=O)c1cccc(OCC(O)CNCC2COc3ccccc3O2)c1 (stereo not drawn)	46*	-28	29	-13	10	11	70*	6	42	17
O=S1(=O)C[C@H](N2CCOCC2)[C@@H](COCc2ccccc2)N1	1	x	x	x	-6	x	x	x	x	x
CCC(CO)Nc1ncc([N+](=O)[O-])cc1C#N (stereo not drawn)	3	1	0	-3	-7	27	x	x	x	x
CC1(C)C2CCC(CN)C1C2 (stereo not drawn)	2	x	x	x	-8	x	x	x	x	x
O=C(COC(=O)c1ccc(O)cc1O)NC(=O)Cc1ccccc1	143*	x	x	x	61*	x	134*	71*	88*	42*
Oc1ccc(Br)cc1/C=N/NC(=S)NCCc1ccccc1	58*	7	-33	34*	21	17	74*	41*	45	47*
CC1(C)C(=O)Nc2ccccc2N1C(=O)COC(=O)c1cccnc1	0	5	x	-9	10	-5	x	x	x	x
Cc1cccc2cc(C#N)c(N3CCN(C)CC3)nc12	67*	-21	-7	-12	1	18	76*	1	45	6
CCOC(=O)[C@]12CCC=C1N(Cc1ccc3c(c1)OCO3)C(=O)[C@H](CC(=O)NCc1cccc(C(F)(F)F)c1)C2	3	x	x	x	-3	x	x	x	x	x
CCOc1cccc(/C=N/NC(=S)Nc2ccccc2[N+](=O)[O-])c1O	5	-20	-7	-16	14	34	x	x	x	x
C=CCn1c(=O)n(CC=C)c(=O)n(CC=C)c1=O	0	x	x	x	14	x	x	x	x	x
COc1cc(OC)c2c(-c3ccccc3)cc(=O)oc2c1C(CCN1CCCCC1)c1ccc2c(c1)OCO2 (stereo not drawn)	43*	-30	x	-11	13	2	45*	12*	20	16
Cc1ccc(C)c(N2CN(CCC3=CCCCC3)CNC2=S)c1	59*	-23	1	-13	23	6	53*	1	59*	14
CC(C)c1c(C(=O)N/N=C/c2ccsc2)nnn1-c1nonc1N	105*	-23	-13	-3	2	0	124*	82*	43	17
Cc1cc(C)nc(NC(=O)/C=C/c2ccccc2Cl)c1	-1	-7	-7	-22	15	48	x	x	x	x
CCOC(=O)C1=CCN(S(=O)(=O)c2ccc(Cl)cc2)C1c1ccc(Br)cc1 (stereo not drawn)	0	x	x	x	5	x	x	x	x	x
COC(=O)[C@@]12C[C@@H](CC(=O)NCCC(C)C)C(=O)N(Cc3ccc4c(c3)OCO4)C1=CCC(C)(C)C2	-1	x	x	x	-25	x	x	x	x	x
Cc1cc(Oc2cccnc2)ccc1NC(=O)Cc1c[nH]c2ccccc12	1	x	x	x	7	x	x	x	x	x
